# Results of several laboratories.
# pIC50: −log10 of the molar value.
# CYP2C9: Cytochrome P450 2C9 (CYP2C9, Homo sapiens, UniProt P11712)
SMILES,target or system,assay,system,conditions,endpoint,result
CSc1ccccc1C(=O)NCCn1cc(C(=O)NCc2cccc(C)n2)c(=O)c2cc3c(cc21)OCO3,CYP2C9,"enzyme activity, inhibitor","human, liver microsomes","20 min, without NADPH, with preincubation",pIC50,< 4.00
CC(=O)O[C@@H]1[C@@H](O)[C@H](O[C@H]2CC[C@]34C[C@]35CC[C@]3(C)[C@@H]([C@@]6(C)CC[C@@H](C(C)(C)O)O6)[C@@H](O)C[C@@]3(C)[C@@H]5C[C@H](O[C@@H]3O[C@H](CO)[C@@H](O)[C@H](O)[C@H]3O)[C@H]4C2(C)C)OC[C@H]1O,CYP2C9,"enzyme activity, inhibitor","human, liver microsomes",,pIC50,< 3.70
CSc1ccccc1C(=O)NCCn1cc(C(=O)NCc2cccc(C)n2)c(=O)c2cc3c(cc21)OC(F)(F)O3,CYP2C9,"enzyme activity, inhibitor","human, liver microsomes","20 min, without NADPH, with preincubation",pIC50,< 4.00
OCc1ccc(-c2nn(Cc3ccccn3)c3ccccc23)o1,,metabolic stability,"rat, liver microsomes","1 µM, pH 7.4",half-life,11 min
N#Cc1ccc(C[C@H](NC(=O)c2cc3cc(F)ccc3[nH]2)C(=O)N2CCc3ccccc32)cc1,,metabolic stability,"rat, liver microsomes","10 µM, pH 7.4",half-life,76 min
CN(C)C(=O)c1cc2cnc(Nc3ccc(-c4ccc5c(=O)cc(N6CCOCC6)oc5c4)cc3)nc2n1C1CCCC1.Cl,,,"BALB/c mouse, plasma","oral, 20 mg/kg",AUC(0-inf),7.81 µg·h/mL
OCc1ccc(-c2nn(Cc3ccccc3)c3ccccc23)o1,,metabolic stability,"rat, liver microsomes",,half-life,5 min
Cc1ccc(-c2nnc(N[C@@H](Cc3ccc(C#N)cc3)C(=O)N3CCc4ccccc43)o2)cc1,,metabolic stability,"rat, liver microsomes","10 µM, pH 7.4",half-life,14 min
COc1ccc(-c2coc3cc(O[C@@H]4O[C@H](CO)[C@@H](O)[C@H](O)[C@H]4O)ccc3c2=O)cc1O,CYP2C9,"enzyme activity, inhibitor","human, liver microsomes",,pIC50,< 3.70
